Laboratory results published in publication PMC3667888 (Channels, 2013).
Where a chain is given by its changes, count along the chain named.

Assays:
Type in all cases: cell-based
[1] = molecular target: T1, Kv4.2 K318R mutant channels (co-injected with KChIP1b) (Rattus norvegicus, UniProt Q63881, K318R); assay: Two-electrode voltage clamp, K318R mutant Kv4.2/KChIP1b in Xenopus oocytes; conditions: 10 µM AA, 10 min
T1 sequence (Q63881 1-630 K318R): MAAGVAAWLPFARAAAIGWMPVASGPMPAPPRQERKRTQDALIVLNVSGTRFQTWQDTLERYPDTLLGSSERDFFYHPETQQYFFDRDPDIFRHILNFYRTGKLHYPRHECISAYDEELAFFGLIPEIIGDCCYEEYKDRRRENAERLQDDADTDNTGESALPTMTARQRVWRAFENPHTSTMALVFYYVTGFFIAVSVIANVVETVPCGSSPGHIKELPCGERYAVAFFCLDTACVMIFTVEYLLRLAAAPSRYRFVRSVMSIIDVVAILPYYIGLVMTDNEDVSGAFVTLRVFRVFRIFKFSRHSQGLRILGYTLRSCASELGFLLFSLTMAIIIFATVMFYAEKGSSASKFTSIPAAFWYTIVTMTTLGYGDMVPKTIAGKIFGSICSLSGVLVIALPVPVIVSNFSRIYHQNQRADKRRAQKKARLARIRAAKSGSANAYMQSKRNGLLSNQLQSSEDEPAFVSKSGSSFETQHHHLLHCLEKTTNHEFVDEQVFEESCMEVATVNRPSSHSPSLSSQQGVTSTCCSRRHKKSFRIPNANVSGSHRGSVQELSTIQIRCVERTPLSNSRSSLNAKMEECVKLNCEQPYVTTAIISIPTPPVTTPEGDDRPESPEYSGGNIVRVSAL
Method in brief: (§1)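 Rat Kv4.2 (WT or QuikChange mutant) RNA co-injected equimolar with KChIP1b, 5–10 ng/oocyte, into Xenopus oocytes held 1–5 d at 17–19 °C. Two-electrode voltage clamp at room temperature in perfused Na/K methanesulfonate HEPES saline, pH 7.4–7.5, with P/−4 or P/−6 leak subtraction. Peak current at +40 mV (from −90 mV) after 10 min of 10 μM AA is expressed relative to pre-AA current. Mean ± SE, n = cells.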

[2] = molecular target: T2, Kv4.2 R311Q mutant channels (co-injected with KChIP1b) (Rattus norvegicus, UniProt Q63881, R311Q); assay: Two-electrode voltage clamp, R311Q mutant Kv4.2/KChIP1b in Xenopus oocytes; conditions: 10 µM AA, 10 min
T2 sequence (Q63881 1-630 R311Q): T1 sequence (Q63881 1-630 K318R) with R311Q, R318K

[3] = molecular target: T3, Kv4.2 G314F mutant channels (co-injected with KChIP1b) (Rattus norvegicus, UniProt Q63881, G314F); assay: Two-electrode voltage clamp, G314F mutant Kv4.2/KChIP1b in Xenopus oocytes; conditions: read-out: inhibition of the peak K+ current
T3 sequence (Q63881 1-630 G314F): T1 sequence (Q63881 1-630 K318R) with G314F, R318K
Method in brief: as §1

Compound: CCCCC/C=C\C/C=C\C/C=C\C/C=C\CCCC(=O)O [AA, arachidonic acid]
- inhibition of peak K+ current by AA, effect of mutation [1]: preserved the strong inhibition by AA
- inhibition of peak K+ current by AA, effect of mutation [2]: did not significantly disrupt the inhibitory effects of AA
- inhibition at 10 µM [3]: 22%
